Assay results reported in ChEMBL document CHEMBL3580567 (J Med Chem, 2015).
In brackets after ≈: the same amount, converted by molar mass. Activity calls are given as the source filed them. The calls are words filed in the database; no cut-off is given here.

Experiments:
[1] = biological target: T1, Melatonin receptor type 1A (Homo sapiens, UniProt P48039); experiment: Displacement of 2-[125I]-iodomelatonin from human melatonin receptor-1 transfected in CHO cell membranes after 120 mins
[2] = biological target: T2, Melatonin receptor type 1B (Homo sapiens, UniProt P49286); experiment: Displacement of 2-[125I]-iodomelatonin from human melatonin receptor-2 transfected in CHO cell membranes after 120 mins
T2 sequence (P49286 whole entry): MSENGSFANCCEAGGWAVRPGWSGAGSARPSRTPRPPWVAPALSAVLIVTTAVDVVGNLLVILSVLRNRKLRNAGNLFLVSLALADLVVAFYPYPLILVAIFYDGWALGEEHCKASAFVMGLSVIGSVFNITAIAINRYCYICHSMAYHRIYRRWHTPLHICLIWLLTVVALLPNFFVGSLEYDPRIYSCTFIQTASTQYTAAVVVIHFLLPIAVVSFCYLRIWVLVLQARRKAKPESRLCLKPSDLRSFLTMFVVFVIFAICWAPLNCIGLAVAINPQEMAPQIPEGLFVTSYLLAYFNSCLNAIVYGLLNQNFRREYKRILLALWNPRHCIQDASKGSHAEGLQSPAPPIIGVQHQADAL

[3] = Thermodynamic solubility in buffer at pH 5.5 after 24 hrs by UV spectra analysis; format: physicochemical; settings: read-out: Therm_solubility
[4] = Thermodynamic solubility in phosphate buffer at pH 7.4 after 24 hrs by UV spectra analysis; format: physicochemical; settings: read-out: Therm_solubility
Method in brief: (§1)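 Thermodynamic solubility: about 1 mg of solid was saturated in 200 µL buffer and stirred 24 h at rt at 320 rpm, then centrifuged. Supernatant was diluted with buffer-MeCN 80:20 and read by UV at its absorbance maximum. Values were quantified against a calibration line from a 10 mM DMSO stock, checked with a quality-control standard. Runs were in triplicate. The buffers were pH 7.4 phosphate 45 mM and NH4Cl for the basic pH.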

[5] = Thermodynamic solubility in NH4Cl buffer at pH 9.3 after 24 hrs by UV spectra analysis; format: physicochemical; settings: read-out: Therm_solubility; method in brief: as §1
[6] = organism: Homo sapiens; experiment: Selectivity ratio of Ki for human melatonin receptor-1 to Ki for human melatonin receptor-2
[7] = biological target: T1, Melatonin receptor type 1A; experiment: Agonist activity at human melatonin receptor-1 transfected in CHO cell membranes after 1 hr by GTPgammaS binding assay; format: functional
[8] = biological target: T1, Melatonin receptor type 1A; experiment: Agonist activity at human melatonin receptor-1 transfected in CHO cell membranes after 1 hr by GTPgammaS binding assay relative to melatonin; format: functional
Method in brief: (§2)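 CHO membranes (20 µg/mL) stably expressing human MT1 or MT2 in 20 mM HEPES pH 7.4, 100 mM NaCl, 3 µM GDP, 3 mM MgCl2, 20 µg/mL saponin. Incubated with 0.2 nM [35S]GTPγS for 1 h at rt, then filtered. Non-specific binding defined with 10 µM GTPγS. Seven concentrations in duplicate; EC50 and Emax fitted.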

[9] = biological target: T2, Melatonin receptor type 1B; experiment: Agonist activity at human melatonin receptor-2 transfected in CHO cell membranes after 1 hr by GTPgammaS binding assay; format: functional
[10] = biological target: T3, Melatonin receptor type 1B (Homo sapiens) (UniProt P49286); experiment: Agonist activity at human melatonin receptor-2 transfected in CHO cell membranes after 1 hr by GTPgammaS binding assay relative to melatonin; format: functional; method in brief: as §2
T3 sequence (whole entry): T2 sequence (P49286 whole entry)

[11] = (§3) Induction of primary neuronal stem cell differentiation derived from subgranular zone of dentate gyrus of Wistar rat hippocampus assessed as upregulation of TuJ1 expression at 10 uM incubated for 7 days followed by 48 hrs incubation in presence of serum and absence of EGF by DAPI staining-based fluorescence microscopic analysis; format: functional; settings: Primary neuron
Method in brief: (§4)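 Neurospheres came from the SGZ of the dentate gyrus of adult male Wistar rats (8-12 weeks). They were grown in DMEM/F12 with 10 ng/mL EGF, 10 ng/mL FGF and B27. After 3 days, cultures were treated with compounds for 7 days. They were then plated on poly-L-lysine coverslips for 48 h with serum and without growth factors. Cells were immunostained for TuJ1 and MAP-2 with DAPI nuclei. Positive cells were counted by fluorescence microscopy in five NS per condition over three independent experiments. Untreated cultures gave basal values.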

[12] = (§5) Induction of primary neuronal stem cell maturation derived from subgranular zone of dentate gyrus of Wistar rat hippocampus assessed as upregulation of MAP-2 expression at 10 uM incubated for 7 days by DAPI staining-based fluorescence microscopic analysis; format: functional; settings: Primary neuron; method in brief: as §4
[13] = as §3, with “analysis in presence of melatonin receptor antagonist luzindole” for “analysis”; format: functional; settings: Primary neuron; method in brief: as §4
[14] = as §5, with “analysis in presence of melatonin receptor antagonist luzindole” for “analysis”; format: functional, tissue-based; settings: Primary neuron; method in brief: as §4
[15] = Permeability of the compound at 100 ug/ml after 240 mins by PAMPA; format: physicochemical; settings: 4 h
Method in brief: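 For PAMPA-BBB, the filter was coated with porcine brain lipid in dodecane (20 mg/mL). Donor compound was 100 µg/mL in PBS:ethanol 70:30, pH 7.4, and the acceptor held PBS:ethanol 70:30. Plates were incubated 240 min at 25 °C. Acceptor concentration was read by UV-Vis at five wavelengths in four wells, over at least three runs. Eleven quality-control standards were included.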

[16] = biological target: T2, Melatonin receptor type 1B; experiment: Agonist activity at human recombinant melatonin receptor-2 expressed in CHO cells assessed as decrease of cAMP level after 10 mins by HTRF assay; format: functional, cell-based
Method in brief: (§6)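 Functional agonist profiling was done by CEREP on cells expressing human recombinant MT receptors. MT1 was read by cellular dielectric spectroscopy and MT2 by homogeneous time-resolved fluorescence. The protocols are those on the company website.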

[17] = biological target: T3, Melatonin receptor type 1B (Homo sapiens); experiment: Agonist activity at human recombinant melatonin receptor-2 expressed in CHO cells assessed as decrease of cAMP level after 10 mins by HTRF assay relative to melatonin; format: functional, cell-based
[18] = biological target: T1, Melatonin receptor type 1A; experiment: Agonist activity at human recombinant melatonin receptor-1 expressed in CHO cells assessed as effect on impedance by cellular dielectric spectroscopy; format: cell-based; method in brief: as §6
[19] = biological target: T1, Melatonin receptor type 1A; experiment: Agonist activity at human recombinant melatonin receptor-1 expressed in CHO cells assessed as effect on impedance by cellular dielectric spectroscopy relative to melatonin; format: cell-based
[20] = Solubility in the water; format: physicochemical; settings: buffer
[21] = biological target: T4, 5-hydroxytryptamine receptor 1A (Rattus norvegicus, UniProt P19327); experiment: Displacement of [3H]8-OH DPAT from rat 5HT1A receptor expressed in CHO cells after 30 mins by liquid scintillation counting analysis; format: cell-based
T4 sequence (P19327 whole entry): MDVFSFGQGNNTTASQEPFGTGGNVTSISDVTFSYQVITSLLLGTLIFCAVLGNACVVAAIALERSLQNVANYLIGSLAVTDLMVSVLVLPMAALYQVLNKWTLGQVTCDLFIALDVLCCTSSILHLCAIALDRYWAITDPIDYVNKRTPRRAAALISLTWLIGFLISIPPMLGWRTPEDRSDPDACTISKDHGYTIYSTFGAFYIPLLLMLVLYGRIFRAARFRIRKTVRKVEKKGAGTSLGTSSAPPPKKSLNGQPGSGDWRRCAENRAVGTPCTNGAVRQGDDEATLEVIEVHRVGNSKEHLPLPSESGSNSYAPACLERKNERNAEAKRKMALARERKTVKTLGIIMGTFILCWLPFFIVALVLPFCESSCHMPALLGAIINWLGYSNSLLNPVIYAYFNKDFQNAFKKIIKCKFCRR

[22] = biological target: 5-hydroxytryptamine receptor 2A (Rattus norvegicus, UniProt P14842); experiment: Displacement of [3H]DOB from rat 5HT2A receptor expressed in mouse NIH/3T3 cells after 30 mins by liquid scintillation counting analysis; format: cell-based
Sequence of 5-hydroxytryptamine receptor 2A (P14842 whole entry): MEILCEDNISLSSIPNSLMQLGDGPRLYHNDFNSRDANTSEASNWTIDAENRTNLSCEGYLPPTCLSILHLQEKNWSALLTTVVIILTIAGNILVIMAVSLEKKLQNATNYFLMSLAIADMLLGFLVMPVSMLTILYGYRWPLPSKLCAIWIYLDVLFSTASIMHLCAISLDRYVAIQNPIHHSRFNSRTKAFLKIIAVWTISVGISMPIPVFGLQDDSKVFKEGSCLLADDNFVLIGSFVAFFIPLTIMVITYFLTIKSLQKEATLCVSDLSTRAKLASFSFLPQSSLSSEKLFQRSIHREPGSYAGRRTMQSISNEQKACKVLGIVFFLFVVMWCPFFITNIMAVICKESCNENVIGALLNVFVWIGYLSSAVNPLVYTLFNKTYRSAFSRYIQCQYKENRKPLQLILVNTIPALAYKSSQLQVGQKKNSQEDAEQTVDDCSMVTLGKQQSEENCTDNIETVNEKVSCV

T1 sequence (P48039 whole entry): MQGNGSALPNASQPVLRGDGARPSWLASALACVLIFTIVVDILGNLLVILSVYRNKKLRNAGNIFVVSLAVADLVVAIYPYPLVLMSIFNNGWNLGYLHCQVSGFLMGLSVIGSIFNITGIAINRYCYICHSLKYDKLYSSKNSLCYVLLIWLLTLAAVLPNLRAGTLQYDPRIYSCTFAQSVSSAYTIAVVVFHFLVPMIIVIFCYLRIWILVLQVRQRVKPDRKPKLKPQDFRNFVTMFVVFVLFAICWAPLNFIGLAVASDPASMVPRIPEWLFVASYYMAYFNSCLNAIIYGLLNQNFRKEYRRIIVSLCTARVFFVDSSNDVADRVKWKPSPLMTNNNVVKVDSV

Compound	Ki [1] [µM]	Ki [2] [µM]	solubility thermodynamic at 24 h [4] [µM]	Ratio Ki [6]	EC50 [7] [µM]	Emax [8] [%]	EC50 [9] [µM]	Emax [10] [%]	also measured
COc1ccc2[nH]cc(CCc3n[nH]c(=O)n3C)c2c1	> 1	> 1	1100 (≈ 301 µg/mL)	–	–	–	–	–	solubility thermodynamic at 24 h [3]: 860 µM (≈ 234 µg/mL); solubility thermodynamic at 24 h [5]: 1410 µM (≈ 383 µg/mL)
COc1ccc2[nH]cc(Cc3nc(C)no3)c2c1	0.17	0.044	1160 (≈ 283 µg/mL)	3.9	0.711	16	0.295	48	–
COc1ccc2[nH]cc(Cc3n[nH]c(=S)o3)c2c1	> 1	0.535	–	–	–	–	> 1	–	–
CC(=O)NCCc1c(Cc2ccccc2)[nH]c2ccccc12	–	–	–	–	–	–	–	–	Activity [11]: inactive
CCn1c(CCc2c[nH]c3ccc(OC)cc23)n[nH]c1=S	> 1	> 1	137 (≈ 41.4 µg/mL)	–	–	–	–	–	solubility thermodynamic at 24 h [3]: 131 µM (≈ 39.6 µg/mL); solubility thermodynamic at 24 h [5]: 208 µM (≈ 62.9 µg/mL)
COc1ccc2cccc(CCNC(C)=O)c2c1 [AGOMELATINE]	–	–	804 (≈ 196 µg/mL)	–	–	–	–	–	–
COc1ccc2[nH]cc(CCc3nnco3)c2c1	0.57	0.068	–	8.6	> 1	–	0.457	25	–
CCNc1nnc(Cc2c[nH]c3ccc(OC)cc23)s1	> 1	0.017	1420 (≈ 409 µg/mL)	> 500	–	–	0.11	35	solubility thermodynamic at 24 h [3]: 1720 µM (≈ 495 µg/mL); solubility thermodynamic at 24 h [5]: 1440 µM (≈ 414 µg/mL); Activity [11]: Active
COc1ccc2[nH]cc(CCc3n[nH]c(=O)o3)c2c1	0.035	0.004	2100 (≈ 544 µg/mL)	10	0.326	26	0.029	30	solubility thermodynamic at 24 h [3]: 1410 µM (≈ 365 µg/mL); solubility thermodynamic at 24 h [5]: 7920 µM (≈ 2050 µg/mL); Activity [11]: Active; Activity [12]: Active; Activity [13]: inactive; Activity [14]: inactive; permeability [15]: permeable; EC50 [16]: 0.0055 µM; Emax [17]: 97%; EC50 [18]: 0.048 µM; Emax [19]: 100%
C#CCNC(=O)Cc1c[nH]c2ccc(OC)cc12	0.014	0.0038	–	3.6	0.289	67	0.081	82	–
COc1ccc2[nH]cc(CCc3nc(C)no3)c2c1	> 1	> 1	–	–	–	–	–	–	–
COc1ccc2[nH]cc(Cc3ncc(C)o3)c2c1	0.28	> 1	–	–	0.989	23	–	–	–
COc1ccc2[nH]cc(CCNC(C)=O)c2c1 [MELATONIN]	–	–	6640 (≈ 1540 µg/mL)	–	–	–	–	–	Activity [11]: Active; Activity [12]: Active; Activity [13]: inactive; Activity [14]: inactive; solubility [20]: 400 µM (≈ 92.9 µg/mL)
CCn1c(Cc2c[nH]c3ccc(OC)cc23)n[nH]c1=S	> 1	0.22	–	–	–	–	> 1	–	–
COc1ccc2[nH]cc(CCc3n[nH]c(=S)o3)c2c1	> 1	0.53	3460 (≈ 953 µg/mL)	–	–	–	1.1	32	solubility thermodynamic at 24 h [3]: 907 µM (≈ 250 µg/mL); solubility thermodynamic at 24 h [5]: 18700 µM (≈ 5140 µg/mL)
C=CCNC(=O)Cc1c[nH]c2ccc(OC)cc12	0.017	0.0049	–	3.5	0.525	64	0.132	70	–
C#CCNC(=O)CCc1c[nH]c2ccc(OC)cc12	–	–	–	5	–	106	–	99	Activity [11]: Active; Activity [12]: inactive
C=CCNC(=O)CCc1c[nH]c2ccc(OC)cc12	0.0025	0.00045	–	5.5	0.204	92	0.011	88	–
COc1ccc2[nH]cc(Cc3nnc(C)o3)c2c1	0.21	0.016	970 (≈ 236 µg/mL)	10	> 1	–	0.071	24	–
COc1ccc2[nH]cc(CCN(C)C)c2c1 [MEBUFOTENIN]	0.21	0.016	–	10	0.257	62	0.112	28	Ki [21]: 0.011 µM; Ki [22]: 0.092 µM
COc1ccc2[nH]cc(Cc3n[nH]c(=O)o3)c2c1	> 1	0.16	–	–	–	–	> 1	–	–
COc1ccc2[nH]cc(CCc3ncc(C)o3)c2c1	> 1	0.498	–	–	–	–	0.503	32	–
COc1ccc2[nH]cc(Cc3n[nH]c(=O)n3C)c2c1	> 1	0.56	–	–	–	–	> 1	–	–
